# What was measured:
# Set-up in all cases: dose 5 mg/kg, route oral
# Conditions in all cases: in vivo
# Thyroid gland = assay: Biodistribution in Sprague-Dawley rat thyroid at 5 mg/kg, po after 24 hrs; assay type: ADME, organism-based
# Summary of the method: (§1)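 Male SD rats (n = 4 per group) were given [¹⁴C]-labelled compound at 5 mg/kg per os. They were killed 3 and 24 h after dosing. Harvested tissues were processed and radioactivity was measured directly by liquid scintillation counting.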
# Pancreas = assay: Biodistribution in Sprague-Dawley rat pancreas at 5 mg/kg, po after 24 hrs; assay type: ADME, organism-based
# Summary of the method: (§2)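 Male SD rats (n = 4 per group) were dosed orally with [¹⁴C]-labelled prodrug at 5 mg/kg. Animals were killed 3 or 24 h after dosing. Harvested tissues, blood and plasma were processed and analysed directly for radioactivity by liquid scintillation counting.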
# Zone of skin = assay: Biodistribution in Sprague-Dawley rat skin at 5 mg/kg, po after 3 hrs; assay type: ADME, organism-based; summary of the method: as §2
# Kidney = assay: Biodistribution in Sprague-Dawley rat kidney at 5 mg/kg, po after 24 hrs; assay type: ADME, organism-based; summary of the method: as §2
# Thymus [1] = assay: Biodistribution in Sprague-Dawley rat thymus at 5 mg/kg, po after 24 hrs; assay type: ADME, organism-based; summary of the method: as §1
# Lung = assay: Biodistribution in Sprague-Dawley rat lung at 5 mg/kg, po after 24 hrs; assay type: ADME, organism-based; summary of the method: as §2
# [2] = Biodistribution in Sprague-Dawley rat stomach at 5 mg/kg, po after 3 hrs; assay type: ADME, organism-based; summary of the method: as §1
# [3] = Biodistribution in Sprague-Dawley rat bone marrow at 5 mg/kg, po after 3 hrs; assay type: ADME, organism-based; summary of the method: as §2
# Adrenal gland [4] = assay: Biodistribution in Sprague-Dawley rat adrenal gland at 5 mg/kg, po after 24 hrs; assay type: ADME, organism-based; summary of the method: as §2
# Muscle tissue [5] = assay: Biodistribution in Sprague-Dawley rat muscle at 5 mg/kg, po after 3 hrs; assay type: ADME, organism-based; summary of the method: as §2
# Plasma = assay: Biodistribution in Sprague-Dawley rat plasma at 5 mg/kg, po after 24 hrs; assay type: ADME, organism-based; summary of the method: as §2
# [6] = Biodistribution in Sprague-Dawley rat femur bone at 5 mg/kg, po after 24 hrs; assay type: ADME, organism-based, Bone element; summary of the method: as §2
# Thymus [7] = assay: Biodistribution in Sprague-Dawley rat thymus at 5 mg/kg, po after 3 hrs; assay type: ADME, organism-based; summary of the method: as §1
# [8] = Biodistribution in Sprague-Dawley rat epididymal fat at 5 mg/kg, po after 3 hrs; assay type: ADME, organism-based, Adipose tissue; summary of the method: as §2
# [9] = Biodistribution in Sprague-Dawley rat cervical lymph node at 5 mg/kg, po after 3 hrs; assay type: ADME, organism-based; summary of the method: as §2
# [10] = Biodistribution in Sprague-Dawley rat stomach at 5 mg/kg, po after 24 hrs; assay type: ADME, organism-based; summary of the method: as §1
# Adrenal gland [11] = assay: Biodistribution in Sprague-Dawley rat adrenal gland at 5 mg/kg, po after 3 hrs; assay type: ADME, organism-based; summary of the method: as §2
# [12] = Biodistribution in Sprague-Dawley rat mesenteric lymph at 5 mg/kg, po after 3 hrs; assay type: ADME, organism-based, Mesenteric lymph node; summary of the method: as §2
# [13] = Biodistribution in Sprague-Dawley rat urinary bladder at 5 mg/kg, po after 3 hrs; assay type: ADME, organism-based; summary of the method: as §1
# [14] = Biodistribution in Sprague-Dawley rat mesenteric lymph at 5 mg/kg, po after 24 hrs; assay type: ADME, organism-based, Mesenteric lymph node; summary of the method: as §2
# Spleen [15] = assay: Biodistribution in Sprague-Dawley rat spleen at 5 mg/kg, po after 24 hrs; assay type: ADME, organism-based; summary of the method: as §2
# Testes = assay: Biodistribution in Sprague-Dawley rat testes at 5 mg/kg, po after 24 hrs; assay type: ADME, organism-based, Testis; summary of the method: as §1
# [16] = Biodistribution in Sprague-Dawley rat large intestine at 5 mg/kg, po after 24 hrs; assay type: ADME, organism-based; summary of the method: as §2
# Muscle tissue [17] = assay: Biodistribution in Sprague-Dawley rat muscle at 5 mg/kg, po after 24 hrs; assay type: ADME, organism-based; summary of the method: as §2
# [18] = Biodistribution in Sprague-Dawley rat cervical lymph node at 5 mg/kg, po after 24 hrs; assay type: ADME, organism-based; summary of the method: as §2
# [19] = Biodistribution in Sprague-Dawley rat stomach C&W at 5 mg/kg, po after 3 hrs; assay type: ADME, organism-based; summary of the method: as §1
# [20] = Biodistribution in Sprague-Dawley rat pituitary gland at 5 mg/kg, po after 24 hrs; assay type: ADME, organism-based; summary of the method: as §2
# [21] = Biodistribution in Sprague-Dawley rat large intestine at 5 mg/kg, po after 3 hrs; assay type: ADME, organism-based
# Summary of the method: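 Male SD rats (n = 4 per group) were given a single oral dose of [¹⁴C]-labelled prodrug at 5 mg/kg. They were killed at 3 and 24 h after dosing. Harvested tissues were processed and analysed directly by liquid scintillation counting to give tissue radioactivity concentrations.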
# Spleen [22] = assay: Biodistribution in Sprague-Dawley rat spleen at 5 mg/kg, po after 3 hrs; assay type: ADME, organism-based; summary of the method: as §1
# [23] = Biodistribution in Sprague-Dawley rat small intestine C&W at 5 mg/kg, po after 24 hrs; assay type: ADME, organism-based; summary of the method: as §2
smiles,measurement,setting,value
Cc1cc(OCP2(=O)OCC[C@@H](c3cccc(Cl)c3)O2)cc([14CH3])c1Cc1ccc(O)c(C(C)C)c1 (stereo not given in full),Drug uptake,Thyroid gland,0.03 nmol/g
same,Drug uptake,Pancreas,0.25 nmol/g
same,Drug uptake,Zone of skin,0.08 nmol/g
same,Drug uptake,Kidney,0.14 nmol/g
same,Drug uptake,Thymus [1],0.01 nmol/g
same,Drug uptake,Lung,0.04 nmol/g
same,Drug uptake,[2],76.96 nmol/g
same,Drug uptake,[3],0.06 nmol/g
same,Drug uptake,Adrenal gland [4],0.09 nmol/g
same,Drug uptake,Muscle tissue [5],0.07 nmol/g
same,Drug uptake,Plasma,0.05 nmol/g
same,Drug uptake,[6],0.02 nmol/g
same,Drug uptake,Thymus [7],0.09 nmol/g
same,Drug uptake,[8],0.15 nmol/g
same,Drug uptake,[9],0.12 nmol/g
same,Drug uptake,[10],0.22 nmol/g
same,Drug uptake,Adrenal gland [11],0.77 nmol/g
same,Drug uptake,[12],16.61 nmol/g
same,Drug uptake,[13],0.18 nmol/g
same,Drug uptake,[14],0.05 nmol/g
same,Drug uptake,Spleen [15],0.01 nmol/g
same,Drug uptake,Testes,0.04 nmol/g
same,Drug uptake,[16],0.64 nmol/g
same,Drug uptake,Muscle tissue [17],0.01 nmol/g
same,Drug uptake,[18],0.03 nmol/g
same,Drug uptake,[19],24.52 nmol/g
same,Drug uptake,[20],0.02 nmol/g
same,Drug uptake,[21],1.23 nmol/g
same,Drug uptake,Spleen [22],2.57 nmol/g
same,Drug uptake,[23],0.2 nmol/g
